This note sets out measurements from ChEMBL document CHEMBL1157289, “Antiparasitic activity of some xanthones and biflavonoids from the root bark of Garcinia livingstonei” (J Nat Prod, 2006).

Structures are written as SMILES. pIC50: −log10 of the molar value. A value given as a limit tells only on which side of the number the result lay.

Data set [1] has as its system Trypanosoma brucei brucei. The data set can be described thus: Antitrypanosomal activity against Trypanosoma brucei brucei. The class given is functional, organism-based.
Data set [2] deals with Trypanosoma cruzi. Kind of data set: Antitrypanosomal activity against Trypanosoma cruzi in mouse peritoneal macrophages. In kind it is functional, organism-based. The gist of the method: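 Primary mouse peritoneal macrophages, 30 000/well, infected after 24 h with about 10 000 trypomastigotes alongside 4-fold drug dilutions. 7 days at 37 °C, 5% CO2.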
The next data set concerns Leishmania infantum. Kind of data set: Antileishmanial activity against Leishmania infantum MHOM/MA(BE)/67 amastigotes in mouse peritoneal macrophages. In kind it is functional, organism-based. The gist of the method: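 Amastigotes from serially passaged Syrian hamster infection; macrophages elicited by intraperitoneal 2% starch, harvested 24-48 h later. 5-day incubation; Giemsa-stained microscopic count; % reduction of parasite burden vs control, IC50 determined.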

For a further data set, the system named is Plasmodium falciparum. The data set can be described thus: Antiplasmodial activity against chloroquine-sensitive Plasmodium falciparum Ghana by LDH reporter assay. In kind it is functional, organism-based. In general terms: Reporter assays use an easily measured gene product as a stand-in for the process of interest.
The test system of another data set is MRC5. Kind of data set: Cytotoxicity against human MRC5 cells by alamar-blue assay. In kind it is cell-based. The gist of the method:
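Cells seeded at 5000/well, washed after 24 h, then given 4-fold dilutions in RPMI + 5% FCS, final DMSO below 0.5%. 7 days at 37 °C, 5% CO2, untreated controls included.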

Data set [3] deals with Trypanosoma cruzi. Kind of data set: Antitrypanosomal activity against Trypanosoma cruzi trypomastigotes assessed as immobilized trypomastigotes after 48 hrs. In kind it is functional.
Data set [4] is described as follows: Cytotoxicity in Leishmania infantum MHOM/MA(BE)/67 amastigotes infected mouse peritoneal macrophages. Particulars: macrophage. In kind it is cell-based.

With `CC(C)=CCc1cc(O)c2c(=O)c3cccc(O)c3oc2c1O`, the pIC50 in data set [1] was 6.06; in the data set with Trypanosoma cruzi [2], 5.15; in the data set on Leishmania infantum, 4.57; with Plasmodium falciparum it was 5.00; in the data set with MRC5, below 4.49.
As to `CC(C)=CCCC1(C)C=Cc2c(cc(O)c3c(=O)c4cccc(O)c4oc23)O1` (stereo not drawn), the pIC50 is 5.30 in data set [1]; 5.10 in the data set on Trypanosoma cruzi [2]; below 4.19 in the data set with Leishmania infantum; 4.28 with Plasmodium falciparum; below 4.19 with MRC5.
In the case of `C=CC(C)(C)c1cc(O)c2oc3c4c(ccc3c(=O)c2c1O)C=CC(C)(C)O4`, the MC100 in the data set on Trypanosoma cruzi [3] amounted to 8 µM.
In the case of `CC(C)=CCC/C(C)=C/Cc1c(O)cc(O)c2c(=O)c3cccc(O)c3oc12`, the pIC50 was 5.70 in data set [1]; 5.24 in the data set with Trypanosoma cruzi [2]; below 4.19 in the data set with Leishmania infantum; 4.23 in the data set on Plasmodium falciparum; below 4.19 in the data set on MRC5.
For `COc1ccc([C@@H]2CC(=O)c3c(O)cc(O)c([C@@H]4C(=O)c5c(O)cc(O)cc5O[C@H]4c4ccc(O)cc4)c3O2)cc1`, the pIC50 is 4.55 in data set [1]; 4.46 with Trypanosoma cruzi [2]; below 4.19 in the data set with Leishmania infantum; 5.22 in the data set with Plasmodium falciparum; 4.42 in the data set with MRC5.
Regarding `CC1=C[C@H](c2cc(O)c3c(=O)c4cccc(O)c4oc3c2O)[C@](C)(/C=C/c2cc(O)c3c(=O)c4cccc(O)c4oc3c2O)CC1` [GARCILIVIN A], the pIC50 in data set [1] was 6.40; in the data set on Trypanosoma cruzi [2], 5.40; in the data set on Leishmania infantum, 4.49; in the data set on Plasmodium falciparum it was 5.17; in the data set with MRC5, 5.70. Further, the Activity result in data set [4] was “Toxic”.
As for `CC1=C[C@@H](c2cc(O)c3c(=O)c4cccc(O)c4oc3c2O)[C@](C)(/C=C/c2cc(O)c3c(=O)c4cccc(O)c4oc3c2O)CC1` [GARCIVILIN C], the pIC50 in data set [1] was 5.11; in the data set with Trypanosoma cruzi [2] it was 4.41; with Leishmania infantum, below 4.19; in the data set with Plasmodium falciparum, below 4.19; in the data set on MRC5, 4.28.
In the data set with MRC5, `O=C1c2c(O)cc(O)cc2O[C@H](c2ccc(O)cc2)[C@H]1c1c(O)cc(O)c2c(=O)cc(-c3ccc(O)c(O)c3)oc12` [MORELLOFLAVONE] showed a negative-log IC50 (pIC50) below 4.19.

Usually pIC50 stands for the negative decadic logarithm of the IC50, by convention in mol/L.
